Most compounds without a hit are left out; they make up all but 3% or so of the library.
CaV13 FRET inh: Primary screen for inhibitors of IQ motif and Ca2+-dependent inactivation inhibitor domain binding in CACNA1D, Förster resonance energy transfer in living cells, …; 340,000 compounds, 0.098% hits; AID 743397; HEK cells, CFP/YFP FRET ICDI-IQ, plate reader, 10 min; percent FRET-ratio fall versus neutral wells; inhibition, % at 12.3 µM;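 active = mean replicate inhibition of at least 30% and at least 1% of replicates passing that level; inconclusive = only one of the two criteria is met; inactive = neither criterion is met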
PfHsp90 set2: growth inhibition of PfHsp90-expressing yeast, primary screen, antimalarial PfHsp90 inhibitor project, S. cerevisiae, BacTiter-Glo luminescence, single point, set 2 | inhibition, % at 9.4 µM | 310,000 compounds, 0.32% hits | BacTiter-Glo ATP, 48 h; yeast lacking PDR1 and PDR3 efflux regulators;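 active = every replicate shows inhibition above about 80%, whatever the replicate mean, limit read from the data; inconclusive = mean inhibition reaches the set limit but some replicate falls short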
HSF1 activator: HSF-1 activators, primary screen, NIH3T3-HGL cells, MG132 stress, luminescence, single point. AID 504408, 2011. 300,000 compounds, 1.7% hits. NIH3T3-HGL HSF-1 luciferase reporter, 8 h; 100% = twice DMSO control signal. activation, % at 9 µM;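 active = mean replicate activation of at least 50% with a set share of replicates each reaching 50%; inconclusive = only one of those two conditions met; inactive = mean below 50% and too few replicates reaching it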
PvdQ inh: P. aeruginosa PvdQ acylase inhibitors, primary screen, biochemical, fluorescence, plate reader and imaging, single point; PvdQ acylase [Pseudomonas aeruginosa LESB58]; purified PvdQ acylase; inhibition, % at 10 µM; 340,000 compounds, 0.063% hits; in the data active = inhibition above about 30%, passing the limit was not always enough; inconclusive = no clear call, values can overlap the other calls
T cruzi repl: inhibitors of intracellular T. cruzi growth, primary screen, luminescence, NIH3T3 host cells. T. cruzi beta-gal in NIH3T3, 90 h. inhibition, % (no concentration beside the values). 300,000 compounds, 1.4% hits;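 active = mean inhibition across valid replicates above about 55%, limit read from the data; inconclusive = mean below that limit but half or more replicates reach it; inactive = mean below it, under half of replicates reach it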;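 note: signal also drops with host cell toxicity which is not excluded here; higher percent means less beta-gal luminescence so fewer parasites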
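System: mouse NIH/3T3 fibroblasts infected with β-gal-expressing T. cruzi Tulahuen C4 / Input: NIH/3T3 cells, 5,000 per well / Buffer or medium: Low-serum DMEM with 2% FBS / Probe or stimulus: 5000 reporter trypomastigotes per well / Schedule: ≥90 h infection period, 3 h prior cell attachment / Measured by: GalScreen luminescence, 60 min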
Glyco luc inh: increase of ERlucT glycosylation luciferase signal, primary screen, N-linked glycosylation inhibitor project, D54 ERlucT cells, luminescence, set 2; 360,000 compounds, 0.23% hits; reporter increase, % at 12.5 µM; D54 ERlucT glycosylation luciferase reporter, 24 h; percent of 100 nM tunicamycin response; AID 588692, 2011;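 active = mean luciferase reporter signal, scaled so untreated is 0 and the glycosylation-blocking control 100, at or above a set limit in every replicate; inconclusive = mean reaches the limit but not every replicate does; inactive = mean below the limit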;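 note: luciferase carries N-glycosylation sites so blocking glycosylation raises the light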
Hits are given with their value; - = inactive; ? = inconclusive; . = not tested or not shown; + = active, no number.

SMILES	CaV13 FRET inh	PfHsp90 set2	HSF1 activator	PvdQ inh	T cruzi repl	Glyco luc inh
OC1c2cc(Br)ccc2N=C2CCCN21 (stereo not given)	-	-	-	-	54.7	-
COc1ccc(C(=O)N2CCC[C@H]2C(=O)N2CCC[C@@H]2C(=O)NCc2ccccc2)cc1F	-	.	.	.	.	.
COc1ccc(CNC(=O)Nc2cccs2)cc1OC	-	-	-	-	-	-
CC(=O)N=c1c(C#N)cc2c(=O)n3ccccc3nc2n1CCCOC(C)C	+	.	-	.	-	-
Cc1cccc2sc(N(CCN(C)C)C(=O)/C=C/c3cccs3)nc12	-	-	78	-	-	-
C[C@H](CO)N1C[C@H](C)[C@@H](CN(C)C(=O)Nc2ccc3c(c2)OCCO3)OCc2cn(nn2)CCCC1=O	-	.	.	.	.	.
O=c1c2cc(N3CCOCC3)ccc2[nH]c(=S)n1Cc1ccccc1Cl	-	-	-	-	-	-
CCOC(=O)c1cnc2ccc(C)cc2c1Sc1ccccc1C(=O)OC	-	-	-	-	61	-
COCCNC(=O)C1(C)CCCN(C(=O)c2ccccc2)C1 (stereo not given)	-	.	.	.	.	-
Cc1[nH][nH]c(=O)c1C(c1ccc(-c2ccc(F)cc2)o1)c1c(C)[nH][nH]c1=O	-	-	-	-	-	-
Cc1cc(N2CCN(CC(C)(C)O)C[C@@H]2C)ccc1N1CCN(CC(C)(C)O)[C@H](C)C1	-	.	.	.	.	.
Cc1nn(Cc2cccc(C(=O)Nc3ccn(Cc4c(F)c(F)cc(F)c4F)n3)c2)c(C)c1[N+](=O)[O-]	-	-	-	-	68	-
CC(C)c1ccc(/C=N/Nc2cc(N3CCOCC3)nc(N3CCOCC3)n2)cc1	-	-	.	-	.	-
COc1cccc(CNC2CCCC2)c1	-	.	-	-	-	-
CCCCS(=O)(=O)N1C2=NC(C(=O)OCC)=C(C(=O)OCC)C3N(Cc4ccc(C#N)cc4)c4ccccc4[C@]23C[C@H]1C(=O)OC (stereo not given in full)	-	.	.	.	.	.
O=C(COc1ccccc1/C=C\c1[nH]c(=O)[nH]c(=O)c1[N+](=O)[O-])Nc1ccccc1	-	-	-	-	55.4	-
COc1cc(CCN2C(=O)c3cccc4cccc(c34)C2=O)c(S(=O)(=O)N2CCCCCC2)cc1OC	-	-	-	-	58	-
CCCCC[n+]1ccn(-c2nc3ccccc3nc2[N-]S(=O)(=O)c2ccccc2)c1	-	-	-	-	-	-
COc1ccc(-c2csc3nc(-c4ccccc4OC)oc(=O)c23)cc1	-	-	91	-	-	-
CC(=O)c1ccc(S(=O)(=O)N2CCN(C(=O)C(=O)c3cccc(C(F)(F)F)c3)CC2)cc1	-	.	.	.	.	.
O=C(Nc1ccccc1)c1ccc(N2CCN(c3ccccn3)CC2)c(S(=O)(=O)N2CCOCC2)c1	-	.	-	-	-	-
O=C(N[C@H](C(=O)N1CCC[C@H]1C(=O)NCc1ccccc1)C1CCCCC1)c1ccc(Cl)cc1Cl	-	.	.	.	.	.
Cc1nc(CSc2ccc(Cl)cc2)cs1	-	-	51	-	-	-
COc1cccc(-c2c(C#N)c(N)nc3c2c(C)nn3-c2ccccc2)c1O	-	-	63	-	-	-
COc1ccc(CN(C)C(=O)/C=C/[C@H]2O[C@@H](n3cc(C)c(=O)[nH]c3=O)C[C@@H]2O)cc1OC	-	.	.	.	.	-
SMILES	CaV13 FRET inh	PfHsp90 set2	HSF1 activator	PvdQ inh	T cruzi repl	Glyco luc inh
CC(Nc1nc(N2CCCCC2)nc2ccccc12)c1ccccc1 (stereo not given)	-	-	-	-	64	-
Cn1cnc([N+](=O)[O-])c1Sc1nnc(-c2ccccc2)c(-c2ccccc2)n1	-	.	.	.	.	.
CCOC(=O)C1=C(C)NC2=C(C(=O)c3ccccc32)C1c1ccc([N+](=O)[O-])o1 (stereo not given)	-	-	-	-	58	-
C=CCNc1nc(N2CCCC2)nc2ccccc12	-	-	-	-	-	-
O=C(Nc1ccc(N2CCCCCC2)cc1)c1ccccc1Cl	-	-	60	-	-	-
CCCc1sc(N/N=C/c2ccccn2)nc1-c1ccc(F)cc1	.	124.1	-	-	54.8	-
O=C(OCC(=O)C12CC3CC(CC(C3)C1)C2)c1ccc(O)cc1O	-	101	-	-	-	-
O=[N+]([O-])c1ccc(Nc2nc(N/N=C/c3cccc(F)c3)nc(N3CCCC3)n2)cc1	-	-	-	-	-	-
CN(C)c1oc(-c2ccc(OCc3ccc(Cl)cc3)cc2)nc1C#N	-	.	-	-	63	-
COC(=O)C1=C(C)N(Cc2ccccc2)C(=S)NC1c1ccc(Br)cc1 (stereo not given)	-	.	.	.	.	.
CC(Oc1ccc(Cl)cc1Cl)c1nc(-c2ccc(NC(=O)c3ccco3)cc2)no1 (stereo not given)	-	-	60.9	-	-	-
COc1cccc(NC(=O)CSc2nnc3ccc(-c4ccncc4)nn23)c1	-	-	57.5	-	-	-
CCOC(=O)c1sc2c(c1C)C(c1cccs1)C1=C(CCCC1=O)N2 (stereo not given)	-	-	79	-	-	-
CN(C)/C=C1\C(=O)N(c2ccc([N+](=O)[O-])cc2)N=C1c1ccccc1	-	-	-	-	-	-
N=c1c2c(-c3ccccc3)c(-c3ccccc3)n(Cc3ccco3)c2ncn1Cc1ccco1	.	-	-	-	57	-
COc1ccc(-c2cc3nc(C)c(CCC(=O)NCc4ccc(F)cc4)c(C)n3n2)c(OC)c1	-	-	-	-	60	-
O=C(NC(CC1=CCCCC1)c1ccccc1)C(F)(F)F (stereo not given)	-	.	.	.	.	.
OCC[C@@H]1C[C@H](O)[C@@H](O)[C@@]2(OCCc3cc(C(F)(F)F)ccc32)O1	-	.	.	.	.	.
CC(/C=C1\SC(=S)N(CCCC(=O)Nc2ccc(C(=O)O)cc2)C1=O)=C\c1ccccc1	-	-	61	-	-	-
CC(C)(C)N1C(=O)[C@H]2[C@@H](c3ccc(Br)cc3)N3C(=O)N(c4ccccc4)C(=O)[C@@]3(Cc3ccccc3)[C@H]2C1=O	-	-	-	-	-	-
CC1CCCN(S(=O)(=O)c2cccc([N+](=O)[O-])c2)C1 (stereo not given)	-	-	-	-	-	-
CCN1CCSc2ccc(C(=O)NCc3cccc(Br)c3)cc21	-	-	121	-	-	-
O=c1[nH]c(/C=C/c2ccccc2Cl)c([N+](=O)[O-])c(=O)[nH]1	-	-	-	-	-	-
Cc1cccc(NC(=S)N2CCn3cccc3C2c2cccnc2)c1 (stereo not given)	-	-	-	-	-	-
COc1ccc(N=C2S/C(=C\c3ccc(N4CCOCC4)o3)C(=O)N2CCc2c[nH]c3ccccc23)cc1	.	-	-	-	56.4	-
O=C(N/N=C/c1ccccn1)c1cc(-c2ccc(Cl)cc2)nc2ccccc12	-	99	147	-	-	-
Cc1ccc2nc(/C(C#N)=C\c3ccc([N+](=O)[O-])o3)[nH]c2c1	.	104.5	-	-	66.7	-
CC(C)N1CCC(C)(C(=O)Nc2cc(-c3ccccc3)nn2C)C1 (stereo not given)	-	.	.	.	.	-
